Here are results for four compounds from ChEMBL document CHEMBL1155281, “Synthesis, spectroscopic characterization and antibacterial activity of new cobalt(II) complexes of unsymmetrical tetradentate (OSN2) Schiff base ligands” (2009).

In brackets after ≈: the same amount, converted by molar mass.

The test system of test [1] is Staphylococcus aureus. As to the kind of experiment: Antibacterial activity against Staphylococcus aureus RITCC 1885 after 24 hrs by macrodilution broth susceptibility assay. Type of test: functional. The conditions noted are these: RITCC 1885, 24 h. In a few lines: (§1)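 Macro-dilution broth series of 12 tubes, each holding 1 ml Mueller–Hinton broth. Tube one received 1 ml of 100 mg/ml test solution, then serial dilution down the series. Added 1 ml bacterial suspension matched to 0.5 McFarland (1.5 ×10⁸ cfu/ml). Incubated 37 °C for 24 h. MIC taken as the last tube without turbidity.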

The subject of test [2] is Streptococcus agalactiae. As to the kind of experiment: Antibacterial activity against Streptococcus agalactiae RITCC 1913 after 24 hrs by macrodilution broth susceptibility assay. In kind it is functional. The note with it: RITCC 1913, 24 h. In a few lines:
as §1

Test [3] has as its system Streptococcus agalactiae. In words: Antibacterial activity against Streptococcus agalactiae RITCC 1913 at 100 ul after overnight incubation by agar well diffusion method. Type of test: functional. In a few lines:
(§2)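 Agar well diffusion. Inoculum came from a 12 h, 37 °C enrichment culture in 1 ml Mueller–Hinton broth and was spread on Mueller–Hinton agar. Wells cut with a 6 mm cork borer and filled with 100 µL of compound solution; methanol blank. Incubated overnight at 37 °C, then inhibition zone diameter measured. Triplicate, averaged.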

The test system of test [4] is Pseudomonas aeruginosa. In words: Antibacterial activity against Pseudomonas aeruginosa RITCC 1547 at 100 ul after overnight incubation by agar well diffusion method. In kind it is functional. In a few lines: as §2
Test [5] has as its system Bacillus anthracis. In words: Antibacterial activity against Bacillus anthracis RITCC 1036 after 24 hrs by macrodilution broth susceptibility assay. Type of test: functional. The note with it: RITCC 1036, 24 h.
Test [6] concerns Streptococcus pyogenes. In words: Antibacterial activity against Streptococcus pyogenes RITCC 1940 at 100 ul after overnight incubation by agar well diffusion method. Type of test: functional. In a few lines:
as §2

In test [7] the test system is Klebsiella pneumoniae. In words: Antibacterial activity against Klebsiella pneumoniae RITCC 1249 at 100 ul after overnight incubation by agar well diffusion method. Type of test: functional. In a few lines: as §2
Test [8] concerns Staphylococcus aureus. In words: Antibacterial activity against Staphylococcus aureus RITCC 1885 at 100 ul after overnight incubation by agar well diffusion method. In kind it is functional. In a few lines:
as §2

Test [9] relates to Bacillus anthracis. In words: Antibacterial activity against Bacillus anthracis RITCC 1036 at 100 ul after overnight incubation by agar well diffusion method. Type of test: functional.
The subject of test [10] is Klebsiella pneumoniae. In words: Antibacterial activity against Klebsiella pneumoniae RITCC 1249 after 24 hrs by macrodilution broth susceptibility assay. The note with it: RITCC 1249, 24 h. Type of test: functional. In a few lines: as §1
For test [11], the system named is Pseudomonas aeruginosa. In words: Antibacterial activity against Pseudomonas aeruginosa RITCC 1547 after 24 hrs by macrodilution broth susceptibility assay. The conditions noted are these: RITCC 1547, 24 h. In kind it is functional. In a few lines:
as §1

The subject of test [12] is Streptococcus pyogenes. As to the kind of experiment: Antibacterial activity against Streptococcus pyogenes RITCC 1940 after 24 hrs by macrodilution broth susceptibility assay. In kind it is functional. The note with it: RITCC 1940, 24 h. In a few lines: as §1
The subject of test [13] is Klebsiella pneumoniae. As to the kind of experiment: Antibacterial activity against Klebsiella pneumoniae RITCC 1249 at 10 ug after overnight incubation by agar well diffusion method. In kind it is functional, organism-based. In a few lines: (§3)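 Bacteria were enriched in 1 ml Mueller–Hinton broth at 37 °C for 12 h, then cultured on Mueller–Hinton agar. Wells were cut with a 6 mm cork borer and filled with test solution, with gentamicine as the standard antibiotic. Plates were incubated overnight at 37 °C and inhibition-zone diameters were measured. Values are the average of triplicates. A methanol-only blank was included.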

The test system of test [14] is Bacillus anthracis. As to the kind of experiment: Antibacterial activity against Bacillus anthracis RITCC 1036 at 10 ug after overnight incubation by agar well diffusion method. In kind it is functional, organism-based.
The test system of test [15] is Streptococcus pyogenes. As to the kind of experiment: Antibacterial activity against Streptococcus pyogenes RITCC 1940 at 10 ug after overnight incubation by agar well diffusion method. Type of test: functional, organism-based. In a few lines: as §3

As for `Oc1ccc(Br)cc1/C=N/CCSCCc1ccccn1`, the minimal inhibitory concentration (MIC) with Staphylococcus aureus [1] stood at 6.25 mg/mL (≈ 17.1 mM); against Streptococcus agalactiae [2] it was 3.12 mg/mL (≈ 8.55 mM); in the test on Bacillus anthracis [5] it was 3.12 mg/mL (≈ 8.55 mM); against Klebsiella pneumoniae [10] it was 12.5 mg/mL (≈ 34.2 mM); with Pseudomonas aeruginosa [11], 25 mg/mL (≈ 68.4 mM); against Streptococcus pyogenes [12], 6.25 mg/mL (≈ 17.1 mM). In addition, the “inhibition zone (IZ)” value with Streptococcus agalactiae [3] amounted to 50 mm; with Pseudomonas aeruginosa [4], 20 mm; in the test with Streptococcus pyogenes [6], 40 mm; with Klebsiella pneumoniae [7], 30 mm; in the test on Staphylococcus aureus [8], 40 mm; in the test on Bacillus anthracis [9], 50 mm.
Turning to `COc1ccc(O)c(/C=N/CCSCCc2ccccn2)c1`, the MIC in the test on Staphylococcus aureus [1] stood at 50 mg/mL (≈ 158 mM); in the test with Streptococcus agalactiae [2], 25 mg/mL (≈ 79 mM); in the test with Bacillus anthracis [5] it was 25 mg/mL (≈ 79 mM); against Klebsiella pneumoniae [10], 25 mg/mL (≈ 79 mM); in the test on Pseudomonas aeruginosa [11], 50 mg/mL (≈ 158 mM); against Streptococcus pyogenes [12], 6.25 mg/mL (≈ 19.8 mM). Also, the “inhibition zone (IZ)” value in the test on Streptococcus agalactiae [3] is listed as 20 mm; in the test with Pseudomonas aeruginosa [4] it was 10 mm; in the test on Streptococcus pyogenes [6], 40 mm; in the test on Klebsiella pneumoniae [7], 20 mm; with Staphylococcus aureus [8] it was 10 mm; in the test on Bacillus anthracis [9] it was 20 mm.
GENTAMICIN: the inhibition zone (IZ) in the test with Klebsiella pneumoniae [13] stood at 20 mm; in the test on Bacillus anthracis [14] it was 32 mm; in the test on Streptococcus pyogenes [15] it was 20 mm.
On to `O=[N+]([O-])c1ccc(O)c(/C=N/CCSCCc2ccccn2)c1`, for which the MIC is 25 mg/mL (≈ 75.4 mM) against Staphylococcus aureus [1]; 12.5 mg/mL (≈ 37.7 mM) against Streptococcus agalactiae [2]; 25 mg/mL (≈ 75.4 mM) in the test on Bacillus anthracis [5]; 25 mg/mL (≈ 75.4 mM) against Klebsiella pneumoniae [10]; 25 mg/mL (≈ 75.4 mM) with Pseudomonas aeruginosa [11]; 6.25 mg/mL (≈ 18.9 mM) in the test on Streptococcus pyogenes [12]. In addition, the “inhibition zone (IZ)” value in the test with Streptococcus agalactiae [3] stood at 30 mm; in the test with Pseudomonas aeruginosa [4], 20 mm; in the test on Streptococcus pyogenes [6], 40 mm; in the test with Klebsiella pneumoniae [7], 20 mm; with Staphylococcus aureus [8], 20 mm; in the test on Bacillus anthracis [9], 20 mm.
